Rows were chosen to be rich in hits. Some 1.8% of all compounds tested hit in one or more screens of this group.
SENP1 inh – inhibitors of human SENP1 SUMO protease catalytic domain | inhibition, % at 10 µM | AID 624204 | Q9P0U3 | 360,000 tested, 0.21% active | recombinant SENP1 catalytic domain, CyPet-SUMO1-YPet FRET cleavage;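 active means inhibition at least 30% at 10 µM, raw YFP signal under a set limit, fluorescence ratio 0.5 to 1.5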
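Test system: recombinant human SENP1 catalytic domain, His6-tagged / Medium: pH 8 Tris buffer with EDTA, NaCl, BME, BSA, NP40, catalase / Also added: SUMO1 FRET substrate flanked by Cypet and Ypet, 25 nM / Times: 50 min reaction at room temperature / Signal: FRET, CFP and YFP emission / Control set: no-enzyme low control and enzyme-plus-DMSO high control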
HNF4A DNA FP – change in binding of human HNF4 alpha to DNA; P41235; HNF4a-FITC DNA binding, fluorescence polarization, 1 h; activity change, % at 10 µM; 360,000 tested, 0.3% active; in the data active means activity change above about 30%, passing the limit was not always enough
Target sequence (P41235 whole entry, looked up): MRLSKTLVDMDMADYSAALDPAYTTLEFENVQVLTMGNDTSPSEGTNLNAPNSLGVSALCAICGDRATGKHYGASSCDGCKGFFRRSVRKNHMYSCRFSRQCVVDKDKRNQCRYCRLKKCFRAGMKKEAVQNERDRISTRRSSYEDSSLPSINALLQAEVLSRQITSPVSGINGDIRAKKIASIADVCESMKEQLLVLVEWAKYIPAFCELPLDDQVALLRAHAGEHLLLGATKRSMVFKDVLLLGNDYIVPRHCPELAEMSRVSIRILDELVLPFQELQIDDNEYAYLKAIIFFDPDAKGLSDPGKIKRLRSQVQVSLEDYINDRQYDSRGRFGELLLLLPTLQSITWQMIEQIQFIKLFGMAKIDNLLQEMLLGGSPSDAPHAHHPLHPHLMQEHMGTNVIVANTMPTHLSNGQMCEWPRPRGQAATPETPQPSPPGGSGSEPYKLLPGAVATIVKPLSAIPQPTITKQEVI
Rpn11 block – Rpn11 (human) deubiquitinase inhibition | 360,000 tested, 0.59% active | calls only at 20 µM | O00487 | human 26S proteasome, Ub4-pepOG fluorescence polarization; 20S core pre-blocked with epoxomicin;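 active means inhibition at 20 µM, scaled to each plate's controls, above about 33%, limit read from the data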
CSN deneddyl inh – CSN deneddylation inhibition | inhibition, % at 12.5 µM | Purified CSN, SCF-Nedd8-OG deneddylation, fluorescence polarization | 360,000 tested, 0.38% active | Q92905 | AID 651999;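 active means pattern-corrected inhibition above about 35%, with an unprinted fluorescence ratio check between 0.5 and 1.5, limit read from the data, passing the limit was not always enough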
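Test system: Human Csn5 produced in HEK293T cells | Compound: 12.5 µM single point | Times: 90 min, room temperature | Signal: Fluorescence polarization readout | Read-out basis: % inhibition of substrate cleavage by Csn5 | Controls: no-enzyme wells high, enzyme-with-substrate wells low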
TPT1 inhibitor – C. albicans TPT1 enzyme inhibition | recombinant caTPT1, FP RNA substrate dephosphorylation | inhibition, % at 5 µM | 300,000 tested, 0.81% active | AID 1962;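 active means inhibition above the mean of all tested compounds plus 3 SD, set per screening campaign, cut at about 24% in these data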
UBC9 SUMO inh – SUMOylation inhibition; HTRF SUMOylation assay, SAE1/SAE2 + UBC9, in vitro; AID 2006; inhibition, % at 35 µM; P63279; 290,000 tested, 0.36% active; in the data active means inhibition above about 50%, passing the limit was not always enough
Hits are given with their value.

Screening O=C(N[C@@H](CCC/[N+]([O-])=C/c1ccccc1)C(=O)O)OCc1ccccc1 returned SENP1 inh inactive, HNF4A DNA FP inactive, Rpn11 block inactive and CSN deneddyl inh inactive.
For CC(C)[C@H](NC(=O)[C@H](Cc1ccccc1)n1c(=O)[nH]c2ccccc2c1=O)C(=O)N[C@@H](Cc1ccccc1)C(=O)O the results were SENP1 inh inactive, HNF4A DNA FP inactive, Rpn11 block inactive, CSN deneddyl inh inactive, TPT1 inhibitor inactive and UBC9 SUMO inh inactive.
`CCOC(=O)c1c(NC(=O)CC2Nc3ccccc3NC2=O)sc(C)c1C` (stereo not given) gave SENP1 inh inactive, HNF4A DNA FP 52.5, Rpn11 block inactive, CSN deneddyl inh inactive, TPT1 inhibitor inactive and UBC9 SUMO inh inactive.
Screening CN(C)S(=O)(=O)c1cccc(NC(=S)N/N=C/c2ccc(O)c(O)c2O)c1 returned SENP1 inh inactive, HNF4A DNA FP inactive, Rpn11 block inactive, CSN deneddyl inh inactive and UBC9 SUMO inh 52.
C#CCOCCOCCOCCNc1nc(N2CCN(C(=O)[C@H](C(C)C)n3cc(CCO)nn3)CC2)nc(N2CCN(C(=O)[C@H](C)n3cc(CCCN=C(N)N)nn3)CC2)n1 was read as SENP1 inh inactive, HNF4A DNA FP inactive, Rpn11 block inactive and CSN deneddyl inh inactive.
`O=C(COc1ccc(/C=N/NC(=O)c2ccc(O)cc2)cc1)Nc1cccc([N+](=O)[O-])c1` gave SENP1 inh inactive, HNF4A DNA FP inactive, Rpn11 block inactive, CSN deneddyl inh 59, TPT1 inhibitor inactive and UBC9 SUMO inh inactive.
`COc1ccc2c(c1)CC/C(=C\c1ccc(C)o1)C2=O` gave SENP1 inh inactive, HNF4A DNA FP inactive, Rpn11 block inactive, CSN deneddyl inh inactive, TPT1 inhibitor inactive and UBC9 SUMO inh inactive.
Cc1cc2cc(C)c(NCCNC(=O)c3cccc(F)c3)nc2cc1C was read as SENP1 inh inactive, HNF4A DNA FP inactive, Rpn11 block inactive, CSN deneddyl inh inactive, TPT1 inhibitor inactive and UBC9 SUMO inh inactive.
`COc1ccc2c(c1)Cc1sc(NC(=O)c3cccnc3)nc1-2` gave SENP1 inh inactive, HNF4A DNA FP inactive, Rpn11 block inactive, CSN deneddyl inh inactive, TPT1 inhibitor inactive and UBC9 SUMO inh 89.8.
Screening O=C1/C(=C/c2ccc(O)cc2)COc2ccccc21 returned SENP1 inh inactive, HNF4A DNA FP inactive, Rpn11 block inactive, CSN deneddyl inh 89.4, TPT1 inhibitor inactive and UBC9 SUMO inh inactive.
`C#CCOCCOCCOCCNc1nc(N2CCN(C(=O)[C@H](Cc3cc4ccccc4[nH]3)n3cc([C@@H](N)C(C)CC)nn3)CC2)nc(N2CCN(C(=O)[C@H](CCCCN)n3cc([C@@H](N)CO)nn3)CC2)n1` (stereo not given in full) gave TPT1 inhibitor inactive and UBC9 SUMO inh inactive.
`CC(NC(=O)/C(C#N)=C/c1ccc(C(=O)O)cc1)c1ccccc1` (stereo not given) gave SENP1 inh inactive, HNF4A DNA FP inactive, Rpn11 block inactive, CSN deneddyl inh inactive and TPT1 inhibitor inactive.
COc1ccccc1NC(=O)C(C)OC(=O)c1nc2nc(C)cc(C)n2n1 (stereo not given) was read as SENP1 inh inactive, HNF4A DNA FP inactive, Rpn11 block inactive, CSN deneddyl inh inactive and TPT1 inhibitor inactive.
`Cc1ccc(S(=O)(=O)Oc2ccc(/C=C3/C(=N)N4C(=NC3=O)SN=C4S(C)(=O)=O)cc2)cc1` gave SENP1 inh inactive, HNF4A DNA FP inactive, Rpn11 block inactive, CSN deneddyl inh inactive, TPT1 inhibitor inactive and UBC9 SUMO inh inactive.
CCn1c(C)nc2cc(C(=O)N/N=C/c3ccc(O)c(O)c3O)ccc21 was read as SENP1 inh inactive, HNF4A DNA FP inactive, Rpn11 block inactive, CSN deneddyl inh inactive and UBC9 SUMO inh 68.
Screening C=CCSc1nnc(NC(=O)CCN2C(=O)C3CC=CCC3C2=O)s1 (stereo not given) returned SENP1 inh inactive, HNF4A DNA FP inactive, Rpn11 block inactive and CSN deneddyl inh inactive.
Screening O=C(N/N=C/c1ccc(Cl)c([N+](=O)[O-])c1)c1cc(-c2ccc3c4c(cccc24)CC3)n[nH]1 returned SENP1 inh inactive, HNF4A DNA FP inactive, Rpn11 block inactive, CSN deneddyl inh inactive, TPT1 inhibitor inactive and UBC9 SUMO inh 51.
